System: HEK-293T
Test: Multiplex assay against HEK293T
Type: toxicity, cell-based
Settings: human
Outline: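 Live cells carried four stains from seeding: Hoechst33342, BioTracker Green Microtubule Cytoskeleton Dye, MitoTracker Red and Annexin V Alexa Fluor 680. They were imaged on a CQ1 microscope at 37°C and 5% CO2 after compound addition. Using CellPathfinder machine-learning gating, cells were split into Hoechst high-intensity objects or normal cells, normal cells into healthy, pyknosed or fragmented nuclei, and pyknosed cells into mitotic or apoptotic; tubulin, mitochondrial-mass and membrane-permeability phenotypes are per cents of healthy-nucleus cells.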

[1] = 12 h, 1 µM, compound concentration 1 uM, replicate 1
[2] = 12 h, 1 µM, compound concentration 1 uM, replicate 2
[3] = 12 h, 10 µM, compound concentration 10 uM, replicate 1
[4] = 12 h, 10 µM, compound concentration 10 uM, replicate 2
[5] = 24 h, 1 µM, compound concentration 1 uM, replicate 1
[6] = 24 h, 1 µM, compound concentration 1 uM, replicate 2
[7] = 24 h, 10 µM, compound concentration 10 uM, replicate 1
[8] = 24 h, 10 µM, compound concentration 10 uM, replicate 2
[9] = 48 h, 1 µM, compound concentration 1 uM, replicate 1
[10] = 48 h, 1 µM, compound concentration 1 uM, replicate 2
[11] = 48 h, 10 µM, compound concentration 10 uM, replicate 1
[12] = 48 h, 10 µM, compound concentration 10 uM, replicate 2

O=C(NCCN1CCC(n2c(=O)[nH]c3cc(Cl)ccc32)CC1)c1ccc(F)cc1 [HALOPEMIDE]
Population Apoptotic (%) [1]: 46% | Population Fragmented Nuclei (%) [1]: 5% | Population Healthy Nuclei (%) [1]: 81% | Population Hoechst High Intensity Objects (%) [1]: 7% | Population Membrane Permeable-Phenotype (%) [1]: 0% | Population Mitochondria Different-Phenotype (%) [1]: 54% | Population Mitotic Cells (%) [1]: 53% | Population Normal (%) [1]: 92% | Population Pyknosed Nuclei (%) [1]: 13% | Population Tubulin-Different-Phenotype (%) [1]: 42% | Total Cell Count [1]: 334 | Population Apoptotic (%) [2]: 43% | Population Healthy Nuclei (%) [2]: 79% | Population Hoechst High Intensity Objects (%) [2]: 10% | Population Mitochondria Different-Phenotype (%) [2]: 62% | Population Mitotic Cells (%) [2]: 56% | Population Normal (%) [2]: 89% | Population Pyknosed Nuclei (%) [2]: 15% | Population Tubulin-Different-Phenotype (%) [2]: 29% | Total Cell Count [2]: 373 | Population Apoptotic (%) [3]: 39% | Population Fragmented Nuclei (%) [3]: 5% | Population Healthy Nuclei (%) [3]: 74% | Population Hoechst High Intensity Objects (%) [3]: 14% | Population Membrane Permeable-Phenotype (%) [3]: 0% | Population Mitochondria Different-Phenotype (%) [3]: 76% | Population Mitotic Cells (%) [3]: 60% | Population Normal (%) [3]: 85% | Population Pyknosed Nuclei (%) [3]: 20% | Population Tubulin-Different-Phenotype (%) [3]: 68% | Total Cell Count [3]: 460 | Population Apoptotic (%) [4]: 65% | Population Fragmented Nuclei (%) [4]: 6% | Population Healthy Nuclei (%) [4]: 72% | Population Hoechst High Intensity Objects (%) [4]: 13% | Population Membrane Permeable-Phenotype (%) [4]: 1% | Population Mitochondria Different-Phenotype (%) [4]: 84% | Population Mitotic Cells (%) [4]: 34% | Population Normal (%) [4]: 86% | Population Pyknosed Nuclei (%) [4]: 21% | Population Tubulin-Different-Phenotype (%) [4]: 59% | Total Cell Count [4]: 319 | Population Apoptotic (%) [5]: 40% | Population Fragmented Nuclei (%) [5]: 7% | Population Healthy Nuclei (%) [5]: 79% | Population Hoechst High Intensity Objects (%) [5]: 3% | Population Membrane Permeable-Phenotype (%) [5]: 1% | Population Mitochondria Different-Phenotype (%) [5]: 35% | Population Mitotic Cells (%) [5]: 59% | Population Normal (%) [5]: 96% | Population Pyknosed Nuclei (%) [5]: 12% | Population Tubulin-Different-Phenotype (%) [5]: 24% | Total Cell Count [5]: 471 | Population Fragmented Nuclei (%) [6]: 9% | Population Hoechst High Intensity Objects (%) [6]: 6% | Population Membrane Permeable-Phenotype (%) [6]: 0% | Population Mitochondria Different-Phenotype (%) [6]: 37% | Population Normal (%) [6]: 93% | Population Pyknosed Nuclei (%) [6]: 11% | Population Tubulin-Different-Phenotype (%) [6]: 21% | Total Cell Count [6]: 508 | Population Apoptotic (%) [7]: 27% | Population Fragmented Nuclei (%) [7]: 8% | Population Healthy Nuclei (%) [7]: 72% | Population Hoechst High Intensity Objects (%) [7]: 8% | Population Membrane Permeable-Phenotype (%) [7]: 1% | Population Mitochondria Different-Phenotype (%) [7]: 63% | Population Mitotic Cells (%) [7]: 72% | Population Normal (%) [7]: 91% | Population Pyknosed Nuclei (%) [7]: 19% | Population Tubulin-Different-Phenotype (%) [7]: 64% | Total Cell Count [7]: 580 | Population Apoptotic (%) [8]: 64% | Population Fragmented Nuclei (%) [8]: 9% | Population Healthy Nuclei (%) [8]: 70% | Population Membrane Permeable-Phenotype (%) [8]: 0% | Population Mitochondria Different-Phenotype (%) [8]: 78% | Population Mitotic Cells (%) [8]: 35% | Population Pyknosed Nuclei (%) [8]: 20% | Population Tubulin-Different-Phenotype (%) [8]: 62% | Total Cell Count [8]: 361 | Population Apoptotic (%) [9]: 30% | Population Fragmented Nuclei (%) [9]: 13% | Population Healthy Nuclei (%) [9]: 79% | Population Hoechst High Intensity Objects (%) [9]: 1% | Population Membrane Permeable-Phenotype (%) [9]: 1% | Population Mitochondria Different-Phenotype (%) [9]: 21% | Population Mitotic Cells (%) [9]: 69% | Population Normal (%) [9]: 98% | Population Pyknosed Nuclei (%) [9]: 6% | Population Tubulin-Different-Phenotype (%) [9]: 16% | Total Cell Count [9]: 841 | Population Apoptotic (%) [10]: 28% | Population Hoechst High Intensity Objects (%) [10]: 3% | Population Membrane Permeable-Phenotype (%) [10]: 0% | Population Mitotic Cells (%) [10]: 71% | Population Normal (%) [10]: 96% | Population Pyknosed Nuclei (%) [10]: 7% | Population Tubulin-Different-Phenotype (%) [10]: 10% | Total Cell Count [10]: 675 | Population Apoptotic (%) [11]: 37% | Population Fragmented Nuclei (%) [11]: 14% | Population Healthy Nuclei (%) [11]: 72% | Population Hoechst High Intensity Objects (%) [11]: 8% | Population Membrane Permeable-Phenotype (%) [11]: 1% | Population Mitochondria Different-Phenotype (%) [11]: 57% | Population Mitotic Cells (%) [11]: 62% | Population Normal (%) [11]: 91% | Population Pyknosed Nuclei (%) [11]: 12% | Population Tubulin-Different-Phenotype (%) [11]: 55% | Total Cell Count [11]: 706 | Population Apoptotic (%) [12]: 60% | Population Healthy Nuclei (%) [12]: 74% | Population Hoechst High Intensity Objects (%) [12]: 6% | Population Mitochondria Different-Phenotype (%) [12]: 64% | Population Mitotic Cells (%) [12]: 40% | Population Normal (%) [12]: 93% | Population Pyknosed Nuclei (%) [12]: 11% | Total Cell Count [12]: 531

— ChEMBL document CHEMBL5058577, “EUbOPEN Chemogenomics Library 2 (Multiplex)” (2022)
